Screens: PubChem BioAssay, several laboratories
In the library only some 5.1% were active in any assay of this set; here they are far more common.
Hsp90 block: displaces geldanamycin probe from tumor Hsp90; inhibition, % at 30 µM; AID 429; NCI-N417 lysate Hsp90, Cy3B-geldanamycin FP displacement; P07900; 0.35% of 64,000 active;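 active means inhibition above 50%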
M1 antag: antagonists of rat M1 muscarinic receptor; P08482; CHO-M1 cells, Fluo-4 calcium, ACh EC80 antagonist mode; hits give low values; B-score at 10 µM; 3.4% of 64,000 active; AID 628;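 active means calcium fluorescence response, raw or row-and-column corrected B-score, differing from the plate sample mean either way at a set confidence level, mostly lower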
Ecoli tolC: growth inhibitors of E. coli BW25113 tolC mutant | OD615 | growth inhibition, % at 10 µM (by protocol) | 2.2% of 65,000 active;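 active means growth inhibition at or above a cutoff equal to the mean over every tested compound plus 3 SD, cut at about 60% in these data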;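 further: growth measured after 20 h incubation at 37 °C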
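test system = E. coli BW25113 ΔtolC::kan bacteria | medium = LB with kanamycin 50 µg/mL | signal = OD at 615 nm | schedule = 37 °C, 20 h exposure | evaluation = % inhibition of E. coli growth | compound dosing = one dose of 10 µM final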
M1 agonist: agonists of M1 muscarinic receptor. CHO-M1 cells, Fluo-4 calcium fluorescence, agonist mode; hits give high values. B-score at 10 µM. 3% of 64,000 active. AID 626;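 active means fluorescence rise, raw or as B-score row- and column-corrected plate score, outside the 99.7% band of its plate's samples, either direction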
BAP1 block: human BAP1 deubiquitinase inhibition | Q92560 | recombinant BAP1, Ub-AMC hydrolysis fluorescence kinetic; hits give low values | calls only at 20 µM | 0.48% of 72,000 active;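 active means activity remaining at or below 50% of control, provided the compound also passes the data quality filters; inactive means the rest, including low values that fail the filters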
Target sequence (Q92560 whole entry, looked up): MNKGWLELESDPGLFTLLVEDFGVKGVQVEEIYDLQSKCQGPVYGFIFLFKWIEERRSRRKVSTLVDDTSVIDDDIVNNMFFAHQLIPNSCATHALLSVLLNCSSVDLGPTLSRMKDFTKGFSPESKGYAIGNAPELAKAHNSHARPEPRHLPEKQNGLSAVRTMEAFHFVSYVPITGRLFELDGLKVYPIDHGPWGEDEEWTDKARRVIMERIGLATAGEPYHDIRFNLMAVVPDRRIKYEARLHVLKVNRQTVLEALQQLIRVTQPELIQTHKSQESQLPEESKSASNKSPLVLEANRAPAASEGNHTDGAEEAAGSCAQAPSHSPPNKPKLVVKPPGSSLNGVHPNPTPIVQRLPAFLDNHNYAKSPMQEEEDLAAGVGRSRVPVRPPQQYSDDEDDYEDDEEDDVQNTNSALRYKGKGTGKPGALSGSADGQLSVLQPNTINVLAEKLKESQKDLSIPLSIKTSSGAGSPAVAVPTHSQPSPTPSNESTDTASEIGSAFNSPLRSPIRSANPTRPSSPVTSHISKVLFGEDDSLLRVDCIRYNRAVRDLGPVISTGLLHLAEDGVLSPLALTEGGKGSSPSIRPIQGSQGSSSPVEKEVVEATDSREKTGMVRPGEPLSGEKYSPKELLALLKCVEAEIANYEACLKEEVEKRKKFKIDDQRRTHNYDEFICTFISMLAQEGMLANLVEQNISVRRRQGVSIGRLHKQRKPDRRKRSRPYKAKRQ
Ecoli WT expand: E. coli BW25113 growth inhibition, expanded screen; 0.15% of 98,000 active; AID 710; OD600 absorbance; growth inhibition, % at 100 µM;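 active means growth inhibition above about 50% at one test dose, limit read from the data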;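 further: growth measured after 20 h incubation at 37 °C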
Of the large screens only hits and unclear results are named; the others gave an inactive call.

CC(=O)c1ccc(NC(=O)CCCCCN2C(=O)c3ccccc3C2=O)cc1	none (no result: Hsp90 block, M1 antag, Ecoli tolC, M1 agonist, Ecoli WT expand)
Cc1cc(Cl)ccc1NC(=O)CSc1nnc(-c2ccncc2)n1Cc1ccco1	none (no result: Hsp90 block, BAP1 block)
COc1ccccc1N1CCN(CC(=O)Nc2cc(C)nn2-c2nc(C)cc(C)n2)CC1	M1 agonist 3.4 (no result: Hsp90 block, BAP1 block, Ecoli WT expand)
COc1ccc(-c2csc(NC(=O)c3ccc(S(=O)(=O)N4CCc5ccccc5C4)cc3)n2)cc1	none (no result: Hsp90 block, M1 antag, Ecoli tolC, M1 agonist, Ecoli WT expand)
CSc1nc2c(c(=O)[nH]1)C(c1ccc(Br)cc1)c1c(nc(SC)[nH]c1=O)O2	none (no result: Hsp90 block, M1 antag, Ecoli tolC, M1 agonist, Ecoli WT expand)
NS(=O)(=O)c1ccc(Nc2nc(-c3ccccc3)c3cc(Br)ccc3n2)cc1	none (no result: Hsp90 block, M1 antag, Ecoli tolC, M1 agonist, Ecoli WT expand)
O=C(c1cc([N+](=O)[O-])ccc1Cl)N1CCCc2ccccc21	none (no result: Hsp90 block, M1 antag, Ecoli tolC, M1 agonist, Ecoli WT expand)
CCN(CC)S(=O)(=O)c1cccc(-c2nnc(SCC(=O)c3cc(C)n(C4CC4)c3C)o2)c1	M1 agonist 3.2 (no result: Ecoli WT expand)
CC1(C)Cc2c(C#N)c(N3CCN(C(=O)c4ccccc4)CC3)nc(Cc3ccccc3)c2CO1	none (no result: Hsp90 block, M1 antag, Ecoli tolC, M1 agonist, BAP1 block)
Brc1cccc(-c2n[nH]c(-c3ccccc3)n2)c1	Ecoli tolC 97
O=C(CSc1nc(C2CC2)nc2ccccc12)N1c2ccccc2Sc2ccc(C(F)(F)F)cc21	none (no result: Hsp90 block, M1 antag, Ecoli tolC, M1 agonist, BAP1 block)
COc1cccc(-c2cc(C(F)(F)F)nc(N3CCOCC3)n2)c1	Ecoli tolC 68 (no result: Hsp90 block, BAP1 block)
N#C/C(=C\C1CC=CCC1)c1nc2ccccc2[nH]1 (stereo not given)	Ecoli tolC 64
CC(=O)Nc1ccc(S(=O)(=O)N2CCN(c3cc(C)nc4ccccc34)CC2)cc1	none
COCCCN1C(=O)c2[nH]nc(-c3ccccc3O)c2C1c1cccc(Cl)c1 (stereo not given)	none
CCn1c(SCC(=O)c2ccc(O)c(O)c2)nnc1-c1ccccc1OC	Hsp90 block 67 (no result: Ecoli tolC)
CCOC(=O)c1c(NC(=O)OC)sc2c1CCC2	none
C=CCn1c(SCC(N)=O)nnc1-c1ccccc1O	none
CC1CC(C)CN(S(=O)(=O)c2ccc(C(=O)N=c3sc4cc(Br)ccc4n3C)cc2)C1 (stereo not given)	none (no result: Hsp90 block, M1 antag, Ecoli tolC, M1 agonist, Ecoli WT expand)
Cc1ccc(-n2c(=O)[nH]cc(C(=O)Nc3ccc4c(c3)OCCO4)c2=O)cc1	none
COCCn1c(N)c(C(=O)OCc2ccccc2)c2nc3ccccc3nc21	none
CCOc1cccc2cc(-c3csc(C)n3)c(=O)oc12	none (no result: Hsp90 block, M1 antag, Ecoli tolC, M1 agonist, Ecoli WT expand)
CC1CCN(S(=O)(=O)c2ccc3c4c(cccc24)C(=O)N3)CC1	none (no result: Hsp90 block, M1 antag, Ecoli tolC, M1 agonist, Ecoli WT expand)
O=C(Nc1nnc(CCS(=O)(=O)c2ccc(Br)cc2)s1)c1ccccc1Cl	none (no result: Hsp90 block, M1 antag, Ecoli tolC, M1 agonist, Ecoli WT expand)
c1csc(-c2nc3nc4ccccc4nc3n2Cc2ccc3c(c2)OCO3)c1	Ecoli tolC 66
Cc1ccc(S(=O)(=O)Nc2nc3ccccc3s2)cc1	none (no result: Hsp90 block, M1 antag, Ecoli tolC, M1 agonist, BAP1 block)
COc1cc(OC)c(-c2nn3c(-c4ccco4)nnc3s2)cc1OC	M1 agonist 4.4 (not shown: BAP1 block)
CCOC(=O)C1CCN(C(c2cc3ccc(C)c(C)c3[nH]c2=O)c2nnnn2C2CCCCC2)CC1 (stereo not given)	none (not shown: BAP1 block)
Cc1nc2ccccc2nc(C)c1=NO	none (no result: Hsp90 block, M1 antag, Ecoli tolC, M1 agonist, BAP1 block)
O=C(CSc1nnc(Cc2cccs2)n1Cc1ccco1)Nc1ccc(Cl)cc1Cl	Ecoli tolC 95
Cc1cccc(N2CCN(C(=O)c3cc4n(n3)C(C(F)(F)F)CC(c3ccco3)N4)CC2)c1C (stereo not given)	Ecoli tolC 74 (no result: M1 antag, M1 agonist)
O=C(CCCOc1ccc(Cl)cc1Cl)N1CCN(c2ccccn2)CC1	Ecoli tolC 73
COCCCN1C(=O)c2[nH]nc(-c3ccccc3O)c2C1c1ccc(Cl)cc1 (stereo not given)	Ecoli tolC 64 (no result: M1 antag, M1 agonist)
O=C(COc1nc2ccccc2s1)N1c2ccccc2CCc2ccccc21	none (no result: Hsp90 block, M1 antag, Ecoli tolC, M1 agonist, Ecoli WT expand)
CCn1c(COc2cccc(OC)c2)nnc1SCC(=O)Nc1cc(OC)ccc1OC	none
Cc1noc(/C=C/N(C)C)c1S(=O)(=O)N1CCc2ccccc21	M1 antag 1.3
O=c1[nH]c2ccccc2c2ccccc12	none (no result: M1 antag, Ecoli tolC, M1 agonist, Ecoli WT expand)
O=C(CSc1nnc(Cc2ccccc2)n1Cc1ccco1)NC12CC3CC(CC(C3)C1)C2	Ecoli tolC 83
CC1Cc2ccccc2N1C(=O)Cn1c(=O)oc2cc(S(=O)(=O)NC3CCCC3)ccc21 (stereo not given)	Ecoli tolC 74
COc1ccc(/C(O)=C2\C(=O)C(=O)N(CC3CCCO3)C2c2cc(OC)ccc2OC)cc1 (stereo not given)	Ecoli tolC 100
COC(=O)c1sccc1NC(=O)c1ccc(OC)cc1	none
N#Cc1nc(COc2ccc(Cl)cc2)oc1N1CCCCCC1	Ecoli tolC 66
CCn1c(SCC(=O)c2ccc(O)c(O)c2)nnc1-c1ccccc1	none (no result: Hsp90 block, M1 antag, Ecoli tolC, M1 agonist, BAP1 block)
COCCN1C(=O)C(=O)/C(=C(/O)c2ccccc2)C1c1cccc(F)c1 (stereo not given)	none (no result: Hsp90 block, M1 antag, Ecoli tolC, M1 agonist, Ecoli WT expand)
CC1(C)CC(=O)C=C(NCCN2CCN(C(=O)Nc3ccc(Cl)c(Cl)c3)CC2)C1	Ecoli tolC 61
COc1cccc(-c2nnc(NC(=O)c3ccc(S(=O)(=O)N4CC(C)OC(C)C4)cc3)o2)c1 (stereo not given)	Ecoli tolC 98
COc1ccccc1-c1nnc2n1N=C(c1ccc(O)c(O)c1)CS2	Hsp90 block 65
Cc1n[nH]c(C)c1S(=O)(=O)N(CC(=O)Nc1ccc2c(c1)OCCO2)c1ccc(C(C)C)cc1	Ecoli tolC 66
O=c1[nH]c2cc(Cl)c(Cl)cc2[nH]c1=O	BAP1 block active (no result: M1 antag, Ecoli tolC, M1 agonist, Ecoli WT expand)
Cc1c(NC(=O)c2ccc([N+](=O)[O-])cc2)c(=O)n(-c2ccccc2)n1C	none (no result: Hsp90 block, M1 antag, Ecoli tolC, M1 agonist, Ecoli WT expand)
CC(C)(C)c1ccc(C(=O)CCCSC2=C(C#N)C(c3ccco3)C3=C(CCCC3=O)N2)cc1 (stereo not given)	Ecoli tolC 80 (not shown: BAP1 block)
COc1ccc(CN2C(=O)CCC2(C)C(=O)NC2CCCCCC2)cc1 (stereo not given)	none
COc1ccccc1N1CCN(CC(=O)Nc2cc(F)ccc2C)CC1	none
O=C(c1nn2c(c1Br)NC(c1cccs1)CC2C(F)(F)F)N1CCCCC1 (stereo not given)	none (no result: Hsp90 block, M1 antag, Ecoli tolC, M1 agonist, Ecoli WT expand)
C=CCn1c(SCC(=O)c2ccc(O)c(O)c2)nnc1-c1ccccc1OC	Hsp90 block 71 (no result: Ecoli tolC)
O=C(CSc1nnc(Cc2cccs2)n1Cc1ccco1)Nc1ccc(Br)cc1	Ecoli tolC 100
